Converted amounts (≈) assume the structure as drawn. A value given as a limit tells only on which side of the number the result lay.

A word on the MIC: it is the lowest concentration that inhibits growth of the organism.

A short description of assay [1]: Association constant to Ac2-L-Lys-D-Ala-D-Ala determined at pH 9; Value ranges from (9.5E4-3.5E5).
In assay [2] the test system is Enterococcus faecalis. Kind of assay: Minimum inhibitory concentration against Enterococcus faecalis ATCC 7080. It is filed as functional. The procedure, abridged:
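Microbroth dilution MIC (µg/mL), final inoculum 10^4 cfu/mL, incubated 24 h at 37 °C in air.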

Assay [3] has as its system Staphylococcus aureus. Kind of assay: Minimum inhibitory concentration against Staphylococcus aureus L 165. It is filed as functional. The procedure, abridged: (§1)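 MIC (µg/mL) by microbroth dilution in Iso-Sensitest broth; final inoculum 10^4 cfu/mL; 24 h at 37 °C in air.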
The test system of assay [4] is Staphylococcus epidermidis. Nature of the assay: Minimum inhibitory concentration against Staphylococcus epidermidis ATCC 12228. Format: functional. The essentials: as §1
Assay [5] has as its system Streptococcus pneumoniae. Kind of assay: Minimum inhibitory concentration against Streptococcus pneumoniae L 44. It is filed as functional. The essentials: (§2)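 MIC (µg/mL) by microbroth dilution in Todd-Hewitt broth, final inoculum 10^4 cfu/mL, incubated 24 h at 37 °C in air.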
Assay [6] concerns Staphylococcus haemolyticus. Kind of assay: Minimum inhibitory concentration against Staphylococcus haemolyticus L 602. Format: functional. The essentials: as §1
Assay [7] deals with Streptococcus pyogenes. Nature of the assay: Minimum inhibitory concentration against Streptococcus pyogenes L 49. Format: functional. The essentials:
as §2

For assay [8], the system named is Escherichia coli. Kind of assay: Minimum inhibitory concentration against Escherichia coli L 47. It is filed as functional. The procedure, abridged: as §1
The test system of assay [9] is Proteus vulgaris. Kind of assay: Minimum inhibitory concentration against Proteus vulgaris ATCC 881. It is filed as functional. The procedure, abridged: as §1
In assay [10] the test system is Pseudomonas aeruginosa. Kind of assay: Minimum inhibitory concentration against Pseudomonas aeruginosa ATCC 10145. It is filed as functional. The procedure, abridged:
as §1

Compound `CC(=O)N[C@@H]1[C@H](O[C@@H]2c3ccc(c(Cl)c3)Oc3cc4cc(c3O[C@@H]3O[C@@H](CO)[C@@H](O)[C@H](O)[C@@H]3NC(=O)CCCCCCC(C)C)Oc3ccc(cc3Cl)C[C@H]3NC(=O)[C@H](N)c5ccc(O)c(c5)Oc5cc(O)cc(c5)[C@H](NC3=O)C(=O)N[C@H]4C(=O)N[C@H]3C(=O)N[C@@H]2C(=O)N[C@H](C(=O)NCCCN(CCCN)CCCN)c2cc(O)cc(O[C@H]4O[C@H](CO)[C@@H](O)[C@@H](O)[C@@H]4O)c2-c2cc3ccc2O)O[C@@H](CO)[C@@H](O)[C@@H]1O` displayed a Ka in [1] of 350000 M⁻¹. For the same compound, the MIC in assay [2] was found to be 0.125 µg/mL (≈ 0.061 µM); in assay [3], 0.125 µg/mL (≈ 0.061 µM); in assay [4] it was 0.125 µg/mL (≈ 0.061 µM); in assay [5] it was 0.063 µg/mL (≈ 0.0307 µM); in assay [6], 2 µg/mL (≈ 0.976 µM); in assay [7], 0.063 µg/mL (≈ 0.0307 µM).
Regarding `N[C@H]1C(=O)N[C@@H]2Cc3ccc(c(Cl)c3)Oc3cc4cc(c3O)Oc3ccc(cc3Cl)[C@@H](O)[C@@H]3NC(=O)[C@H](NC(=O)[C@@H]4NC(=O)[C@@H](NC2=O)c2cc(O)cc(c2)Oc2cc1ccc2O)c1ccc(O)c(c1)-c1c(O)cc(O)cc1[C@@H](C(=O)N1CCNCCNCCNCCNCCNCC1)NC3=O`, the MIC was 0.5 µg/mL (≈ 0.347 µM) in assay [2]; greater than 128 µg/mL in [8]; greater than 128 µg/mL in assay [9]; greater than 128 µg/mL in [10]; 0.125 µg/mL (≈ 0.0868 µM) in assay [3]; 0.125 µg/mL (≈ 0.0868 µM) in assay [4]. Moreover, the MIC in [5] stood at 0.25 µg/mL (≈ 0.174 µM); in assay [6], 1 µg/mL (≈ 0.695 µM); in assay [7], 0.25 µg/mL (≈ 0.174 µM).
`CC(=O)N[C@@H]1[C@H](O[C@@H]2c3ccc(c(Cl)c3)Oc3cc4cc(c3O[C@@H]3O[C@@H](CO)[C@@H](O)[C@H](O)[C@@H]3NC(=O)CCCCCCC(C)C)Oc3ccc(cc3Cl)C[C@H]3NC(=O)[C@H](N)c5ccc(O)c(c5)Oc5cc(O)cc(c5)[C@H](NC3=O)C(=O)N[C@H]4C(=O)N[C@H]3C(=O)N[C@@H]2C(=O)N[C@H](C(=O)NCCCNCCNCCCN)c2cc(O)cc(O[C@H]4O[C@H](CO)[C@@H](O)[C@@H](O)[C@@H]4O)c2-c2cc3ccc2O)O[C@@H](CO)[C@@H](O)[C@@H]1O` showed a Ka in assay [1] of 350000 M⁻¹. Moreover, the MIC stood at 0.125 µg/mL (≈ 0.0614 µM) in [2]; 0.25 µg/mL (≈ 0.123 µM) in assay [3]; 0.125 µg/mL (≈ 0.0614 µM) in assay [4]; 0.125 µg/mL (≈ 0.0614 µM) in assay [5]; 0.125 µg/mL (≈ 0.0614 µM) in assay [6]; 0.063 µg/mL (≈ 0.0309 µM) in assay [7].
Compound `CC(=O)N[C@@H]1[C@H](O[C@@H]2c3ccc(c(Cl)c3)Oc3cc4cc(c3O[C@@H]3O[C@@H](CO)[C@@H](O)[C@H](O)[C@@H]3NC(=O)CCCCCCC(C)C)Oc3ccc(cc3Cl)C[C@H]3NC(=O)[C@H](N)c5ccc(O)c(c5)Oc5cc(O)cc(c5)[C@H](NC3=O)C(=O)N[C@H]4C(=O)N[C@H]3C(=O)N[C@@H]2C(=O)N[C@H](C(=O)N2CCCCN(CCCN(C)C)CCCC2)c2cc(O)cc(O[C@H]4O[C@H](CO)[C@@H](O)[C@@H](O)[C@@H]4O)c2-c2cc3ccc2O)O[C@@H](CO)[C@@H](O)[C@@H]1O` showed a Ka in assay [1] of 350000 M⁻¹. Moreover, the minimal inhibitory concentration (MIC) stood at 0.125 µg/mL (≈ 0.0598 µM) in [2]; 0.125 µg/mL (≈ 0.0598 µM) in [3]; 0.063 µg/mL (≈ 0.0302 µM) in assay [4]; 0.125 µg/mL (≈ 0.0598 µM) in assay [5]; 0.5 µg/mL (≈ 0.239 µM) in assay [6]; 0.063 µg/mL (≈ 0.0302 µM) in assay [7].
Consider `CC(=O)N[C@@H]1[C@H](O[C@@H]2c3ccc(c(Cl)c3)Oc3cc4cc(c3O[C@@H]3O[C@@H](CO)[C@@H](O)[C@H](O)[C@@H]3NC(=O)CCCCCCC(C)C)Oc3ccc(cc3Cl)C[C@H]3NC(=O)[C@H](N)c5ccc(O)c(c5)Oc5cc(O)cc(c5)[C@H](NC3=O)C(=O)N[C@H]4C(=O)N[C@H]3C(=O)N[C@@H]2C(=O)N[C@H](C(=O)NCCCNCCCN)c2cc(O)cc(O[C@H]4O[C@H](CO)[C@@H](O)[C@@H](O)[C@@H]4O)c2-c2cc3ccc2O)O[C@@H](CO)[C@@H](O)[C@@H]1O`, for which the Ka in [1] was found to be 350000 M⁻¹. Also, the MIC in assay [2] was 0.5 µg/mL (≈ 0.251 µM); in assay [3], 1 µg/mL (≈ 0.502 µM); in assay [4], 0.25 µg/mL (≈ 0.125 µM); in assay [5], 0.125 µg/mL (≈ 0.0627 µM); in assay [6] it was 2 µg/mL (≈ 1 µM); in assay [7], 0.125 µg/mL (≈ 0.0627 µM).
Turning to `NCCCN1CCCCN(CCCNC(=O)[C@H]2NC(=O)[C@H]3NC(=O)[C@H](NC(=O)[C@@H]4NC(=O)[C@H]5NC(=O)[C@@H](Cc6ccc(c(Cl)c6)Oc6cc4cc(c6O)Oc4ccc(cc4Cl)[C@H]3O)NC(=O)[C@H](N)c3ccc(O)c(c3)Oc3cc(O)cc5c3)c3ccc(O)c(c3)-c3c(O)cc(O)cc32)CCCC1`, the MIC in [2] came to 0.125 µg/mL (≈ 0.087 µM); in assay [8], 4 µg/mL (≈ 2.78 µM); in [9] it was 128 µg/mL (≈ 89.1 µM); in [10] it was 16 µg/mL (≈ 11.1 µM); in assay [3], 0.063 µg/mL (≈ 0.0438 µM); in assay [4] it was 0.063 µg/mL (≈ 0.0438 µM). The MIC was 0.125 µg/mL (≈ 0.087 µM) in [5], 0.125 µg/mL (≈ 0.087 µM) in [6] and 0.063 µg/mL (≈ 0.0438 µM) in assay [7].
For the compound `N[C@H]1C(=O)N[C@@H]2Cc3ccc(c(Cl)c3)Oc3cc4cc(c3O)Oc3ccc(cc3Cl)[C@@H](O)[C@@H]3NC(=O)[C@H](NC(=O)[C@@H]4NC(=O)[C@@H](NC2=O)c2cc(O)cc(c2)Oc2cc1ccc2O)c1ccc(O)c(c1)-c1c(O)cc(O)cc1[C@@H](C(=O)NCCN1CCCCNCCCC1)NC3=O`, the MIC in [2] is 0.125 µg/mL (≈ 0.0915 µM); in [8] it was 8 µg/mL (≈ 5.86 µM); in assay [9] it was 64 µg/mL (≈ 46.8 µM); in [10] it was 64 µg/mL (≈ 46.8 µM); in assay [3], 0.125 µg/mL (≈ 0.0915 µM); in assay [4], 0.063 µg/mL (≈ 0.0461 µM). Also, the figures for the MIC in assay [5], in assay [6] and in assay [7] were 0.125 µg/mL (≈ 0.0915 µM), 0.125 µg/mL (≈ 0.0915 µM) and 0.063 µg/mL (≈ 0.0461 µM), respectively.
`CN(C)CCCN1CCCCN(C(=O)[C@H]2NC(=O)[C@H]3NC(=O)[C@H](NC(=O)[C@@H]4NC(=O)[C@H]5NC(=O)[C@@H](Cc6ccc(c(Cl)c6)Oc6cc4cc(c6O)Oc4ccc(cc4Cl)[C@H]3O)NC(=O)[C@H](N)c3ccc(O)c(c3)Oc3cc(O)cc5c3)c3ccc(O)c(c3)-c3c(O)cc(O)cc32)CCCC1`: the MIC in assay [2] is 0.125 µg/mL (≈ 0.0888 µM); in [8], 8 µg/mL (≈ 5.68 µM); in assay [9] it was 128 µg/mL (≈ 90.9 µM); in assay [10] it was 32 µg/mL (≈ 22.7 µM); in assay [3] it was 0.063 µg/mL (≈ 0.0447 µM); in assay [4], 0.063 µg/mL (≈ 0.0447 µM). The MIC in [5] was determined as 0.125 µg/mL (≈ 0.0888 µM); in [7] it was 0.063 µg/mL (≈ 0.0447 µM).
Consider `CCN(CC)CCN(CCCN)CCCNC(=O)[C@H]1NC(=O)[C@H]2NC(=O)[C@H](NC(=O)[C@@H]3NC(=O)[C@H]4NC(=O)[C@@H](Cc5ccc(c(Cl)c5)Oc5cc3cc(c5O)Oc3ccc(cc3Cl)[C@H]2O)NC(=O)[C@H](N)c2ccc(O)c(c2)Oc2cc(O)cc4c2)c2ccc(O)c(c2)-c2c(O)cc(O)cc21`, for which the MIC in [2] was 0.125 µg/mL (≈ 0.0886 µM); in assay [8], 32 µg/mL (≈ 22.7 µM); in assay [9] it was greater than 128 µg/mL; in assay [10] it was 128 µg/mL (≈ 90.7 µM); in assay [3], 0.125 µg/mL (≈ 0.0886 µM); in assay [4] it was 0.032 µg/mL (≈ 0.0227 µM). Moreover, the MIC in assay [5], in assay [6] and in assay [7] was 0.125 µg/mL (≈ 0.0886 µM) throughout.

The values above are taken from ChEMBL document CHEMBL1125337, “Synthesis and antibacterial activity of a series of basic amides of teicoplanin and deglucoteicoplanin with polyamines” (J Med Chem, 1992).
